Experimental data pooled from the literature.
Target: Serine/threonine-protein kinase 38-like (STK38L, Homo sapiens, UniProt Q9Y2H1)

F[C@@H]1CCN(c2nccc(-c3cnn4ncccc34)n2)C1  remaining binding (binding; 1 µM): 100%
O=C(c1ccc(Nc2ncc(Cl)c(-c3ccc(Cl)s3)n2)cc1)N1CCC(N2CCCC2)CC1  remaining binding (binding; competition with immobilised ligand; 1 µM): 84%
N#CC1(c2ccccn2)CCN(Cc2cc(C(=O)N3CCCC3)c(=O)n3ccccc23)CC1  remaining binding (cell-free assay; competition with immobilised ligand; 1 µM): 90%
c1cncc(-c2cccc(Nc3nccc(NC4CCCCC4)n3)c2)c1  remaining binding (binding; competition with immobilised ligand; 10 µM): 100%
CN(c1nccc(-c2cnn3ncccc23)n1)C1CC1  remaining binding (binding; 1 µM): 100%
COc1ccc2c(c1)O[C@@H](c1ccc(OC)c(OC)c1)C[C@H]2NC(=O)C1(c2ccc3c(c2)OC(F)(F)O3)CC1  remaining binding (cell-free assay; competition with immobilised ligand; 1 µM): 100%
CCN1CCN(Cc2ccc(C(=O)Nc3ccc(C)c(Oc4ccc5c(c4)CC(=O)N5)c3)cc2C(F)(F)F)CC1  remaining binding (binding; competition with immobilised ligand; 1 µM): 100%
CNC(=O)[C@@H]1CC[C@@H](n2c(-c3ccc4cnccc4c3)nc3ccc(C(=O)NCc4cccc(C(N)=O)c4)cc32)C1  remaining binding (binding; competition with immobilised ligand; 1 µM): 100%
COc1ncc2cc3ccccc3nc2c1C#N  remaining binding (binding; competition with immobilised ligand; 5 µM): 87%
COc1cnc(Nc2cccc(S(N)(=O)=O)c2)nc1N1CCN(c2ccccc2)C(=O)C1  remaining binding (binding; competition with immobilised ligand; 1 µM): 100%
O=C(NC[C@@H]1[C@H]2CN(C(=O)OCc3cc(C(F)(F)F)cc(C(F)(F)F)c3)C[C@@H]12)c1ccc2[nH]nnc2c1  remaining binding (cell-free assay; competition with immobilised ligand; 1 µM): 45%
N[C@H]1CCN(c2nccc(-c3cnn4ncccc34)n2)C1  remaining binding (binding; 1 µM): 100%
O=C(NCC1CCOCC1)c1n[nH]cc1NC(=O)c1c(F)cccc1F  remaining binding (binding; competition with immobilised ligand; 1 µM): 87%
c1cnn2ncc(-c3ccnc(N4CCC45COC5)n3)c2c1  remaining binding (binding; 1 µM): 78%
O=C(NCCCN1CCOCC1)c1ccc(Nc2nccc(-c3cc4ccccc4s3)n2)cc1  remaining binding (binding; competition with immobilised ligand; 1 µM): 100%
C=CC(=O)N1CCC(C(=O)NCC(=O)N2CCN(c3nc(-c4cnc(N)nc4C(F)F)nc(N4CCOCC4)n3)CC2)CC1  remaining binding (binding; competition with immobilised ligand; 1 µM): 97%
CNC(=O)Nc1ccc2c(c1)[C@@]1(CC2)OC(=O)N(CC(=O)N(Cc2ccc(F)cc2)[C@@H](C)C(F)(F)F)C1=O  remaining binding (binding; competition with immobilised ligand; 1 µM): 67%
CN(CCCC(F)(F)F)c1nccc(-c2cnn3ncccc23)n1  remaining binding (binding; 1 µM): 100%
CC(C)(O)c1cncc(-c2nc3ccc(F)cc3n2C2CC2)c1  remaining binding (cell-free assay; competition with immobilised ligand; 1 µM): 100%
O=C(NCCCN1CCOCC1)c1ccc(Nc2ncc(Cl)c(-c3ccc(Cl)s3)n2)cc1  remaining binding (binding; competition with immobilised ligand; 1 µM): 82%
O=S(=O)(NC1CCC(c2cc(F)ccc2F)(S(=O)(=O)c2ccc(Cl)cc2)CC1)C(F)(F)F (stereo not shown)  remaining binding (binding; competition with immobilised ligand; 1 µM): 75%
C[C@@H]1CCN(c2nccc(-c3cnn4ncccc34)n2)C1  remaining binding (binding; 1 µM): 100%
